Values joined by “and” are separate entries in the source; they are usually repeats but may differ in a detail not shown here. Equal values may be shown once.
Tested on: HEK-293T
Test: Multiplex assay against HEK293T
Format: toxicity, cell-based
Details: human
In short: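 Live cells were stained at seeding with Hoechst33342, BioTracker Green Microtubule Cytoskeleton Dye, MitoTracker Red and Annexin V Alexa Fluor 680. Following compound addition, they were imaged on a CQ1 microscope at 37°C and 5% CO2 and gated by CellPathfinder machine learning into Hoechst high-intensity objects or normal cells, with normal cells split into healthy, pyknosed or fragmented nuclei and pyknosed cells into mitotic or apoptotic. Tubulin, mitochondrial-mass and membrane-permeability phenotypes are per cents of healthy-nucleus cells.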

[1] = 12 h, 1 µM, compound concentration 1 uM
[2] = 12 h, 10 µM, compound concentration 10 uM
[3] = 24 h, 1 µM, compound concentration 1 uM
[4] = 24 h, 10 µM, compound concentration 10 uM
[5] = 48 h, 1 µM, compound concentration 1 uM
[6] = 48 h, 10 µM, compound concentration 10 uM

CCC(=N\O)/C(C)=C/c1ccc(F)cc1 [A-079]
Population Apoptotic (%) [1]: 11.21% and 9.93% | Population Fragmented Nuclei (%) [1]: 3.75% and 3.83% | Population Hoechst High Intensity Objects (%) [1]: 0% | Population Membrane Permeable-Phenotype (%) [1]: 0% and 2.86% | Population Mitochondria Different-Phenotype (%) [1]: 29.63% and 22.86% | Population Mitotic Cells (%) [1]: 88.79% and 90.07% | Population Normal (%) [1]: 100% | Population Pyknosed Nuclei (%) [1]: 31.1% and 77.05% | Total Cell Count [1]: 373 and 183 | Population Apoptotic (%) [2]: 7.79% and 9.52% | Population Fragmented Nuclei (%) [2]: 0.57% and 1.59% | Population Hoechst High Intensity Objects (%) [2]: 0.28% and 0.79% | Population Membrane Permeable-Phenotype (%) [2]: 0.51% and 0% | Population Mitotic Cells (%) [2]: 92.21% and 90.48% | Population Normal (%) [2]: 99.72% and 99.21% | Population Pyknosed Nuclei (%) [2]: 43.87% and 83.33% | Total Cell Count [2]: 352 and 127 | Population Apoptotic (%) [3]: 14.77% and 10.19% | Population Fragmented Nuclei (%) [3]: 4.65% and 2.11% | Population Healthy Nuclei (%) [3]: 80.21% and 41.05% | Population Hoechst High Intensity Objects (%) [3]: 0% | Population Membrane Permeable-Phenotype (%) [3]: 1.72% and 1.28% | Population Mitochondria Different-Phenotype (%) [3]: 15.02% and 6.41% | Population Mitotic Cells (%) [3]: 85.23% and 89.81% | Population Normal (%) [3]: 100% | Population Tubulin-Different-Phenotype (%) [3]: 7.73% and 3.85% | Population Apoptotic (%) [4]: 13.24% and 15.38% | Population Fragmented Nuclei (%) [4]: 1.47% and 1.14% | Population Healthy Nuclei (%) [4]: 73.48% and 39.77% | Population Hoechst High Intensity Objects (%) [4]: 0.18% and 0.56% | Population Membrane Permeable-Phenotype (%) [4]: 0.75% and 0% | Population Mitochondria Different-Phenotype (%) [4]: 16.04% and 8.57% | Population Mitotic Cells (%) [4]: 86.76% and 84.62% | Population Normal (%) [4]: 99.82% and 99.44% | Population Pyknosed Nuclei (%) [4]: 25.05% and 59.09% | Population Apoptotic (%) [5]: 8.9% and 17.46% | Population Fragmented Nuclei (%) [5]: 5.91% and 2.96% | Population Healthy Nuclei (%) [5]: 84.62% and 78.4% | Population Hoechst High Intensity Objects (%) [5]: 0% and 0.29% | Population Membrane Permeable-Phenotype (%) [5]: 6.52% and 3.4% | Population Mitochondria Different-Phenotype (%) [5]: 8.82% and 9.06% | Population Mitotic Cells (%) [5]: 91.1% and 82.54% | Population Normal (%) [5]: 100% and 99.71% | Population Pyknosed Nuclei (%) [5]: 9.47% and 18.64% | Population Apoptotic (%) [6]: 8.2% and 20.78% | Population Fragmented Nuclei (%) [6]: 3.08% and 0.64% | Population Healthy Nuclei (%) [6]: 85.54% and 50% | Population Hoechst High Intensity Objects (%) [6]: 0% and 0.64% | Population Membrane Permeable-Phenotype (%) [6]: 3.82% and 1.28% | Population Mitochondria Different-Phenotype (%) [6]: 18.43% and 25.64% | Population Mitotic Cells (%) [6]: 91.8% and 79.22% | Population Normal (%) [6]: 100% and 99.36%

CCCCC[C@H](O)/C=C/[C@H]1[C@H](O)CC(=O)[C@@H]1CCCCCCC(=O)O [ALPROSTADIL]
Population Apoptotic (%) [1]: 35% and 50% | Population Fragmented Nuclei (%) [1]: 7% and 6% | Population Healthy Nuclei (%) [1]: 79% and 80% | Population Hoechst High Intensity Objects (%) [1]: 7% and 6% | Population Membrane Permeable-Phenotype (%) [1]: 0% | Population Mitochondria Different-Phenotype (%) [1]: 42% and 55% | Population Mitotic Cells (%) [1]: 64% and 49% | Population Normal (%) [1]: 92% and 93% | Population Pyknosed Nuclei (%) [1]: 13% | Population Tubulin-Different-Phenotype (%) [1]: 28% and 18% | Total Cell Count [1]: 471 and 392 | Population Apoptotic (%) [2]: 33% | Population Fragmented Nuclei (%) [2]: 7% | Population Healthy Nuclei (%) [2]: 78% and 75% | Population Hoechst High Intensity Objects (%) [2]: 6% and 9% | Population Membrane Permeable-Phenotype (%) [2]: 1% and 0% | Population Mitochondria Different-Phenotype (%) [2]: 48% and 64% | Population Mitotic Cells (%) [2]: 66% | Population Normal (%) [2]: 93% and 90% | Population Pyknosed Nuclei (%) [2]: 14% and 17% | Population Tubulin-Different-Phenotype (%) [2]: 33% and 30% | Total Cell Count [2]: 318 and 309 | Population Apoptotic (%) [3]: 35% and 34% | Population Fragmented Nuclei (%) [3]: 9% and 6% | Population Healthy Nuclei (%) [3]: 79% and 85% | Population Hoechst High Intensity Objects (%) [3]: 3% and 4% | Population Membrane Permeable-Phenotype (%) [3]: 1% and 0% | Population Mitochondria Different-Phenotype (%) [3]: 22% and 35% | Population Mitotic Cells (%) [3]: 64% and 65% | Population Normal (%) [3]: 96% and 95% | Population Pyknosed Nuclei (%) [3]: 10% and 8% | Population Tubulin-Different-Phenotype (%) [3]: 15% and 14% | Total Cell Count [3]: 605 and 526 | Population Apoptotic (%) [4]: 32% and 36% | Population Fragmented Nuclei (%) [4]: 11% and 7% | Population Healthy Nuclei (%) [4]: 76% and 79% | Population Hoechst High Intensity Objects (%) [4]: 2% and 8% | Population Membrane Permeable-Phenotype (%) [4]: 0% | Population Mitochondria Different-Phenotype (%) [4]: 26% and 50% | Population Mitotic Cells (%) [4]: 67% and 63% | Population Normal (%) [4]: 97% and 91% | Population Pyknosed Nuclei (%) [4]: 12% | Population Tubulin-Different-Phenotype (%) [4]: 23% and 22% | Total Cell Count [4]: 439 and 345 | Population Apoptotic (%) [5]: 32% and 13% | Population Fragmented Nuclei (%) [5]: 13% and 16% | Population Healthy Nuclei (%) [5]: 79% and 77% | Population Hoechst High Intensity Objects (%) [5]: 2% and 3% | Population Membrane Permeable-Phenotype (%) [5]: 2% and 0% | Population Mitochondria Different-Phenotype (%) [5]: 12% and 21% | Population Mitotic Cells (%) [5]: 67% and 86% | Population Normal (%) [5]: 97% and 96% | Population Pyknosed Nuclei (%) [5]: 7% and 6% | Population Tubulin-Different-Phenotype (%) [5]: 11% and 12% | Total Cell Count [5]: 1005 and 714 | Population Apoptotic (%) [6]: 25% and 20% | Population Fragmented Nuclei (%) [6]: 15% and 14% | Population Healthy Nuclei (%) [6]: 76% and 79% | Population Hoechst High Intensity Objects (%) [6]: 2% | Population Membrane Permeable-Phenotype (%) [6]: 1% and 0% | Population Mitochondria Different-Phenotype (%) [6]: 17% and 30% | Population Mitotic Cells (%) [6]: 75% and 80% | Population Normal (%) [6]: 97% | Population Pyknosed Nuclei (%) [6]: 7% and 6% | Population Tubulin-Different-Phenotype (%) [6]: 15% and 14% | Total Cell Count [6]: 685 and 537

Reference: ChEMBL document CHEMBL5724801, “EUbOPEN Chemogenomics Library - Multiplex” (2024)
